Values after ≈ are worked out from the molar mass of the structure shown. Active and inactive are the calls of the source. No cut-off for these calls is given here. Residues, ends and D or L forms follow the SMILES beside them. *: point of attachment. βNA = c1ccc2cc(N*)ccc2c1
Columns and labels:
Escherichia coli [1] = assay: Antibacterial activity against Escherichia coli AG102 overexpressing AcrAB-TolC by p-iodonitrotetrazolium chloride colorimetric assay; format: functional
In short: (§1)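 Two-fold broth microdilution in Mueller-Hinton broth, read by p-iodonitrotetrazolium chloride colorimetric assay. MIC is the lowest concentration giving no visible growth. MG1655 ΔacrB ΔtolC strains carrying pABM or pXYM were always cultured with 100 μg/mL ampicillin and 1 mM IPTG. Medium, inoculum and 1% DMSO (final) served as negative control.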

Escherichia coli [2] = assay: Antibacterial activity against Escherichia coli transformed with plasmid carrying MG1655 deltaBC/pXYM by p-iodonitrotetrazolium chloride colorimetric assay; format: functional; in short: as §1
Escherichia coli [3] = assay: Antibacterial activity against Escherichia coli transformed with plasmid carrying MG1655 deltaBC/pABM by p-iodonitrotetrazolium chloride colorimetric assay; format: functional; in short: as §1
Escherichia coli [4] = assay: Inhibition of AcrAB-TolC pump in Escherichia coli AG100 assessed as increase in intracellular H33342 fluorescence at 15.6 ug/ml after 60 mins by efflux inhibition assay; format: cell-based
In short: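 AG100 (wild-type K-12) or AG100A (ΔacrAB) cells were grown in Luria broth at 37 °C and 200 rpm to OD600 1.0, PBS-washed and diluted to OD600 0.3. Cells took up 2.5 μM Hoechst 33342 with 22 mM glucose at 37 °C for about 30 min, then compound (0.06–64 μg/mL) or PAβN (15.6 μg/mL) was added. Fluorescence (Ex 350/Em 460 nm) was followed for 60 min and corrected for background. The last four time points were compared to dye-only control by ANOVA with Dunnett's test, run in duplicate.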

SMILES	MIC (Escherichia coli [1]) [mg/L]	MIC (Escherichia coli [2]) [mg/L]	MIC (Escherichia coli [3]) [mg/L]	inhibition (Escherichia coli [4])
NC[C@H]1O[C@H](O[C@H]2[C@H](O)[C@@H](O[C@H]3O[C@H](CO)[C@@H](O)[C@H](N)[C@H]3O)[C@H](N)C[C@@H]2N)[C@H](O)[C@@H](O)[C@@H]1O [KANAMYCIN]	16 (≈ 33 µM)	0.25 (≈ 0.516 µM)	2 (≈ 4.13 µM)	
CN(C)[C@@H]1C(O)=C(C(N)=O)C(=O)[C@@]2(O)C(O)=C3C(=O)c4c(O)cccc4[C@@](C)(O)[C@H]3C[C@@H]12 [TETRACYCLINE]	8 (≈ 18 µM)	0.25 (≈ 0.563 µM)	2 (≈ 4.5 µM)	
Cc1onc(-c2ccccc2)c1C(=O)N[C@@H]1C(=O)N2[C@@H]1SC(C)(C)[C@@H]2C(=O)O [OXACILLIN]	> 650	> 1300	> 1300	
CCN1CCN(C(=O)N[C@@H](C(=O)N[C@@H]2C(=O)N3[C@@H]2SC(C)(C)[C@@H]3C(=O)O)c2ccccc2)C(=O)C1=O [PIPERACILLIN]	4 (≈ 7.73 µM)	512 (≈ 989 µM)	> 512	
O=C(O)c1cn(C2CC2)c2cc(N3CCNCC3)c(F)cc2c1=O [CIPROFLOXACIN]	0.13 (≈ 0.392 µM)			
C[C@H]1COc2c(N3CCN(C)CC3)c(F)cc3c(=O)c(C(=O)O)cn1c23.C[C@H]1COc2c(N3CCN(C)CC3)c(F)cc3c(=O)c(C(=O)O)cn1c23.O [LEVOFLOXACIN]	0.13	0.13	0.13	
N=C(N)NCCC[C@H](NC(=O)[C@@H](N)Cc1ccccc1)C(=O)Nc1ccc2ccccc2c1 (H-Phe-Arg-βNA)				Active
CC[C@H]1OC(=O)[C@H](C)[C@@H](O[C@H]2C[C@@](C)(OC)[C@@H](O)[C@H](C)O2)[C@H](C)[C@@H](O[C@@H]2O[C@H](C)C[C@H](N(C)C)[C@H]2O)[C@](C)(O)C[C@@H](C)C(=O)[C@H](C)[C@@H](O)[C@]1(C)O [ERYTHROMYCIN]	128 (≈ 174 µM)	32 (≈ 43.6 µM)	32 (≈ 43.6 µM)	
O=C(N[C@H](CO)[C@H](O)c1ccc([N+](=O)[O-])cc1)C(Cl)Cl [CHLORAMPHENICOL]	24 (≈ 74.3 µM)	0.75 (≈ 2.32 µM)	24 (≈ 74.3 µM)	

Reference: ChEMBL document CHEMBL3576792, “Enhancement of antibiotic activity against multidrug-resistant bacteria by the efflux pump inhibitor 3,4-dibromopyrrole-2,5-dione isolated from a Pseudoalteromonas sp” (J Nat Prod, 2015)
